Reference: the array DNA melting data of Ke et al. (doi:10.1101/2024.01.08.574731)

Key:
[1] = melting temperature; fluorescence melt of hairpins on a sequencing array, two-state fit, raised by 9.35 °C to match UV melts; settings: sodium 0.088 M
Procedure, shortened: (§1)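 Folding enthalpy and melting temperature were estimated with bootstrapped two-state fits and combined across four replicates by inverse-variance weighting, with fitted temperatures raised by 9.35 °C to match UV melts. The data were Cy3 fluorescence of library hairpins, with annealed Cy3 and quencher oligos, on a sequenced MiSeq flow cell in 50 mM Na-HEPES pH 8.0, 25 mM NaCl, imaged in 2.5 °C steps up to 60 °C and normalised to pre-quench Cy3 and control constructs.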

[2] = folding enthalpy; higher = less favourable; fluorescence melt of hairpins on a sequencing array, two-state fit; settings: sodium 0.088 M
Procedure, shortened: as §1

| Sequence | Tm [1] | folding enthalpy [2] |
| --- | --- | --- |
| GGCTAGGGAAACTTAGCC (((((.(....).))))) | 49.4 °C | -37.1 kcal/mol |
| GGCTATACGAAAGTAGCC (((..(((....)))))) | 48.7 °C | -32.6 kcal/mol |
| GGCTCACGAAAGTGGCC (((.(((....)))))) | 56.6 °C | -26.3 kcal/mol |
| GGCTCAGGAAACCGAGCC (((((.(....).))))) | 54.5 °C | -49.1 kcal/mol |
| GGCTCATCGAAAGATGCC (((..(((....)))))) | 37.5 °C | -13.3 kcal/mol |
| GGCTCCGAAAGGAACGCC ((((((....)))..))) | 50.5 °C | -21 kcal/mol |
| GGCTCCGAAAGGAAGGCC ((((((....)))..))) | 52.6 °C | -29.7 kcal/mol |
| GGCTCCGAAAGGACGCC ((((((....))).))) | 59.9 °C | -29.1 kcal/mol |
| GGCTCCGCGAAAGCGGCC (((..(((....)))))) | 41.4 °C | -8.55 kcal/mol |
| GGCTCGCCGAAAGGCGCC (((..(((....)))))) | 35.7 °C | -6.98 kcal/mol |
| GGCTCGGGAAACCGAACC ((.((((....)))).)) | 48.8 °C | -29.7 kcal/mol |
| GGCTCTACGAAAGTAGCC (((..(((....)))))) | 40.1 °C | -17.1 kcal/mol |
| GGCTCTCCGAAAGGAGCC (((..(((....)))))) | 49 °C | -15 kcal/mol |
| GGCTCTGGAAACAAAGCC ((((.((....)).)))) | 38 °C | -29.9 kcal/mol |
| GGCTGACCGAAAGGTGCC (((..(((....)))))) | 52.4 °C | -24.7 kcal/mol |
| GGCTGACGAAAGTCGCC (((.(((....)))))) | 59.6 °C | -28.9 kcal/mol |
| GGCTGAGGAAACTCGGTC (.(.(((....))).).) | 40.8 °C | -25 kcal/mol |
| GGCTGCACGAAAGTGGCC (((..(((....)))))) | 49 °C | -20 kcal/mol |
| GGCTGCCGAAAGGCGCC (((.(((....)))))) | 68.3 °C | -18.9 kcal/mol |
| GGCTGCGAAAGCATAGCC ((((((....)))..))) | 57.1 °C | -35.5 kcal/mol |
| GGCTGCGCGAAAGCGGCC (((..(((....)))))) | 60.3 °C | -19.2 kcal/mol |
| GGCTGCTCGAAAGAGGCC (((..(((....)))))) | 43.8 °C | -19.7 kcal/mol |
| GGCTGGAAACAGCC (((((....))))) | 67.5 °C | -30.9 kcal/mol |

| Sequence | Tm [1] | folding enthalpy [2] |
| --- | --- | --- |
| GGCTGGGGAAACCCAACC ((.((((....)))).)) | 45.8 °C | -27 kcal/mol |
| GGCTGGGGAAACCTGGCC (((..((....))..))) | 51.7 °C | -30.6 kcal/mol |
| GGCTGTACGAAAGTAGCC (((..(((....)))))) | 51.1 °C | -27.5 kcal/mol |
| GGCTGTGGAAACACGGCC (((.(((....))).))) | 60.8 °C | -46.6 kcal/mol |
| GGCTTACGAAAGTAGGCC (((.(((....))).))) | 60.1 °C | -43.6 kcal/mol |
| GGCTTAGGAAACTAGGCC (((.(((....))).))) | 48.7 °C | -31.3 kcal/mol |
| GGCTTCGAAAGAAAAGCC ((((((....)))..))) | 46.6 °C | -28 kcal/mol |
| GGCTTCGAAAGAAATGCC ((((((....)))..))) | 38.5 °C | -25.3 kcal/mol |
| GGCTTCGAAAGAATCGCC ((((((....)))..))) | 35.8 °C | -27.7 kcal/mol |
| GGCTTCGAAAGAATGGCC ((((((....)))..))) | 42.2 °C | -25.2 kcal/mol |
| GGCTTCGGAAACGGAGCC ((((.((....)).)))) | 59.1 °C | -42.2 kcal/mol |
| GGCTTGACGAAAGTCGCC (((..(((....)))))) | 55.2 °C | -14.5 kcal/mol |
| GGCTTGGGAAACCAGGTC (.(.(((....))).).) | 37 °C | -23.2 kcal/mol |
| GGCTTGTCGAAAGACGCC (((..(((....)))))) | 49.9 °C | -18.5 kcal/mol |
| GGCTTTCGAAAGAACGCC (((.(((....))).))) | 50.2 °C | -39.3 kcal/mol |
| GGCTTTGGAAACAAGGTC (.(.(((....))).).) | 32.2 °C | -13.9 kcal/mol |
| GGCTTTGGAAACAGAGTC (.((.((....)).)).) | 29.3 °C | -10.1 kcal/mol |
| GGGAAAACGAAAGTTCCC (((..(((....)))))) | 43.5 °C | -27.1 kcal/mol |
| GGGAAACGAAAGTTCCC (((.(((....)))))) | 53.4 °C | -28 kcal/mol |
| GGGAAAGCGAAAGCTCCC (((..(((....)))))) | 51.8 °C | -20.9 kcal/mol |
| GGGAACACGAAAGTGCCC (((..(((....)))))) | 45 °C | -19.8 kcal/mol |
| GGGAACCGAAAGGTACCC (((.(((....))).))) | 58.6 °C | -34.5 kcal/mol |
| GGGAACGAAAGTTCACCC ((((((....)))..))) | 51.6 °C | -20.7 kcal/mol |

| Sequence | Tm [1] | folding enthalpy [2] |
| --- | --- | --- |
| GGGAACGAAAGTTCTCCC ((((((....)))..))) | 45 °C | -14.7 kcal/mol |
| GGGAACGGAAACGTCCCC (((.(((....))).))) | 50.2 °C | -30.7 kcal/mol |
| GGGAAGCCGAAAGGCCCC (((..(((....)))))) | 50.6 °C | -16.3 kcal/mol |
| GGGAAGGCGAAAGCCCCC (((..(((....)))))) | 48.1 °C | -14 kcal/mol |
| GGGAATGGAAACATTTCC ((.((((....)))).)) | 45.1 °C | -32 kcal/mol |
| GGGACCCGAAAGGGCCC (((.(((....)))))) | 66 °C | -19 kcal/mol |
| GGGACCGAAAGGTACCCC ((((((....)))..))) | 61.3 °C | -12.5 kcal/mol |
| GGGACCGAAAGGTAGCCC ((((((....)))..))) | 43.2 °C | -16 kcal/mol |
| GGGACCGAAAGGTGCCCC ((((((....)))..))) | 57.6 °C | -13.5 kcal/mol |
| GGGACCGAAAGGTGTCCC ((((((....)))..))) | 51.3 °C | -23.4 kcal/mol |
| GGGACCGGAAACAGTCCC (((((.(....).))))) | 49.4 °C | -34.5 kcal/mol |
| GGGACGACGAAAGTCCCC (((..(((....)))))) | 49.2 °C | -15.2 kcal/mol |
| GGGACTCGAAAGAGACCC (((.(((....))).))) | 59.5 °C | -39.2 kcal/mol |
| GGGAGAGCGAAAGCTCCC (((..(((....)))))) | 53.7 °C | -15.8 kcal/mol |
| GGGAGATCGAAAGATCCC (((..(((....)))))) | 49.8 °C | -14.5 kcal/mol |
| GGGAGCGAAAGCTACCC ((((((....))).))) | 62.8 °C | -15.7 kcal/mol |
| GGGAGCGAAAGCTGGCCC ((((((....)))..))) | 39.8 °C | -14 kcal/mol |
| GGGAGCGGAAACGTTCCC ((((.((....)).)))) | 55.5 °C | -48.9 kcal/mol |
| GGGAGTGAAAACTCCC ((((((....)))))) | 65.2 °C | -34.1 kcal/mol |
| GGGAGTGGAAACACTCTC (.(((((....))))).) | 51.7 °C | -25.1 kcal/mol |
| GGGATAGGAAACTATTCC ((.((((....)))).)) | 40.7 °C | -34.3 kcal/mol |
| GGGATCCCGAAAGGGCCC (((..(((....)))))) | 45 °C | -16.4 kcal/mol |
